Measured values from ChEMBL document CHEMBL1142153, “Pharmacokinetics and disposition of CS-023 (RO4908463), a novel parenteral carbapenem, in animals” (Antimicrob Agents Chemother, 2007).

Experiments:
Rattus norvegicus [1] = experiment: Urinary excretion in rat assessed as radioactivity at 10 mg/kg, iv after 24 h; type: ADME, organism-based, Urine; parameters: dose 10 mg/kg, route intravenous; details: in vivo
How it was run: (§1)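 Rats were dosed i.v. via the tail vein with [14C]CS-023 at 10 mg/kg (4.58 MBq/kg) in saline, then kept in individual metabolic cages for separate urine and feces collection over 7 days. Samples up to 24 h were collected at around 4°C into 0.5 M MOPS pH 6.0, and feces were homogenized. Radioactivity was measured by liquid scintillation counting. Parent drug and metabolite were apportioned by silica TLC (3% NaCl:acetonitrile 2:1) with imaging-plate analysis. n=4.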

Rattus norvegicus [2] = experiment: Fecal excretion in rat assessed as radioactivity at 10 mg/kg, iv after 24 h; type: ADME, organism-based; parameters: dose 10 mg/kg, route intravenous; details: in vivo; how it was run: as §1
[3] = Protein binding in rat serum at 20 ug/ml; type: ADME, cell-free; details: read-out: PPB (converted)
How it was run: (§2)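 Serum was spiked with CS-023 in water to a final 20 or 100 µg/ml and incubated for 5 min at 37°C. It was then ultrafiltered by centrifugation at 2,000 x g for 10 min at room temperature. Drug in serum before filtration (Ct) and in the filtrate (Cf) was measured by HPLC-UV. Bound % = (Ct − Cf)/Ct × 100; n=4.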

[4] = Protein binding in rat serum at 100 ug/ml; type: ADME, cell-free; details: read-out: PPB (converted); how it was run: as §2
[5] = Protein binding in dog serum at 20 ug/ml; type: ADME, cell-free, Canis lupus familiaris; details: read-out: PPB; how it was run: as §2
[6] = Protein binding in dog serum at 100 ug/ml; type: ADME, cell-free, Canis lupus familiaris; details: read-out: PPB (converted); how it was run: as §2
[7] = Half life in rat at 10 mg/kg, iv; type: ADME, organism-based; parameters: dose 10 mg/kg, route intravenous; details: in vivo
How it was run: (§3)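 Rats received CS-023 in saline by tail-vein bolus at 10, 25 or 50 mg/kg; jugular blood was drawn serially. Plasma mixed with an equal volume of 500 mM MOPS pH 6.0 containing internal standard, then HPLC with UV at 304 nm (linear 1–500 µg/ml). Log-linear terminal kel gave t1/2; AUC by trapezoidal rule + Clast/kel; CL = dose/AUC0-inf. n=3.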

[8] = Half life in rat at 25 mg/kg, iv; type: ADME, organism-based; parameters: dose 25 mg/kg, route intravenous; details: in vivo; how it was run: as §3
[9] = Half life in rat at 50 mg/kg, iv; type: ADME, organism-based; parameters: dose 50 mg/kg, route intravenous; details: in vivo; how it was run: as §3
[10] = Half life in dog at 5 mg/kg, iv; type: ADME, organism-based, Canis lupus familiaris; parameters: dose 5 mg/kg, route intravenous; details: in vivo
How it was run: (§4)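 Single i.v. bolus of CS-023 in saline into the foreleg saphenous vein of dogs at 5, 10 or 25 mg/kg; serial blood from the same vein. Plasma separated at 4°C, mixed 1:1 with 500 mM MOPS pH 6.0 containing internal standard, and analysed by two-column HPLC with UV at 304 nm; linear 1–500 µg/ml. kel from log-linear terminal slope, t1/2 = 0.693/kel; AUC by trapezoids plus Clast/kel; CL = dose/AUC; Vss = CL × MRT. n=3.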

[11] = Half life in dog at 10 mg/kg, iv; type: ADME, organism-based, Canis lupus familiaris; parameters: dose 10 mg/kg, route intravenous; details: in vivo; how it was run: as §4
[12] = Half life in dog at 25 mg/kg, iv; type: ADME, organism-based, Canis lupus familiaris; parameters: dose 25 mg/kg, route intravenous; details: in vivo; how it was run: as §4
[13] = AUC (0-inf) in rat at 10 mg/kg, iv; type: ADME, organism-based; parameters: dose 10 mg/kg, route intravenous, time infinity; details: plasma; how it was run: as §3
[14] = AUC (0-inf) in rat at 25 mg/kg, iv; type: ADME, organism-based; parameters: time infinity, dose 25 mg/kg, route intravenous; details: plasma; how it was run: as §3
[15] = AUC (0-inf) in rat at 50 mg/kg, iv; type: ADME, organism-based; parameters: time infinity, dose 50 mg/kg, route intravenous; details: plasma; how it was run: as §3
[16] = AUC (0-inf) in dog at 5 mg/kg, iv; type: ADME, organism-based, Canis lupus familiaris; parameters: time infinity, dose 5 mg/kg, route intravenous; details: plasma; how it was run: as §4
[17] = AUC (0-inf) in dog at 10 mg/kg, iv; type: ADME, organism-based, Canis lupus familiaris; parameters: dose 10 mg/kg, route intravenous, time infinity; details: plasma; how it was run: as §4
[18] = AUC (0-inf) in dog at 25 mg/kg, iv; type: ADME, organism-based, Canis lupus familiaris; parameters: time infinity, dose 25 mg/kg, route intravenous; details: plasma; how it was run: as §4
[19] = Clearance in rat at 10 mg/kg, iv; type: ADME, organism-based; parameters: dose 10 mg/kg, route intravenous; details: in vivo; how it was run: as §3
[20] = Clearance in rat at 25 mg/kg, iv; type: ADME, organism-based; parameters: dose 25 mg/kg, route intravenous; details: in vivo; how it was run: as §3
[21] = Clearance in rat at 50 mg/kg, iv; type: ADME, organism-based; parameters: dose 50 mg/kg, route intravenous; details: in vivo; how it was run: as §3
[22] = Clearance in dog at 5 mg/kg, iv; type: ADME, organism-based, Canis lupus familiaris; parameters: dose 5 mg/kg, route intravenous; details: in vivo; how it was run: as §4
[23] = Clearance in dog at 10 mg/kg, iv; type: ADME, organism-based, Canis lupus familiaris; parameters: dose 10 mg/kg, route intravenous; details: in vivo; how it was run: as §4
[24] = Clearance in dog at 25 mg/kg, iv; type: ADME, organism-based, Canis lupus familiaris; parameters: dose 25 mg/kg, route intravenous; details: in vivo; how it was run: as §4
[25] = Volume of distribution at steady state in rat at 10 mg/kg, iv; type: ADME, organism-based; parameters: dose 10 mg/kg, route intravenous; details: in vivo, read-out: Vss
How it was run: (§5)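 Rats dosed once by tail-vein bolus of CS-023 in saline; blood drawn serially from the jugular vein and plasma separated at 4°C. Plasma mixed 1:1 with 500 mM MOPS pH 6.0 containing p-acetamidophenol internal standard and assayed by HPLC with UV at 304 nm (linear 1 to 500 µg/ml). Vss = CL (dose/AUC0-∞) × mean residence time.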

[26] = Volume of distribution at steady state in rat at 25 mg/kg, iv; type: ADME, organism-based; parameters: dose 25 mg/kg, route intravenous; details: in vivo, read-out: Vss; how it was run: as §5
[27] = Volume of distribution at steady state in rat at 50 mg/kg, iv; type: ADME, organism-based; parameters: dose 50 mg/kg, route intravenous; details: in vivo, read-out: Vss; how it was run: as §5
[28] = Volume of distribution at steady state in dog at 5 mg/kg, iv; type: ADME, organism-based, Canis lupus familiaris; parameters: dose 5 mg/kg, route intravenous; details: in vivo, read-out: Vss; how it was run: as §4
[29] = Volume of distribution at steady state in dog at 10 mg/kg, iv; type: ADME, organism-based, Canis lupus familiaris; parameters: dose 10 mg/kg, route intravenous; details: in vivo, read-out: Vss; how it was run: as §4
[30] = Volume of distribution at steady state in dog at 25 mg/kg, iv; type: ADME, organism-based, Canis lupus familiaris; parameters: dose 25 mg/kg, route intravenous; details: in vivo, read-out: Vss; how it was run: as §4
Macaca fascicularis [31] = experiment: Half life in monkey at 5 mg/kg, iv; details: cynomolgus monkey, in vivo
Macaca fascicularis [32] = experiment: Clearance in monkey at 5 mg/kg, iv; details: cynomolgus monkey, in vivo
Macaca fascicularis [33] = experiment: Half life in monkey at 10 mg/kg, iv; details: cynomolgus monkey, in vivo
Macaca fascicularis [34] = experiment: Half life in monkey at 25 mg/kg, iv; details: cynomolgus monkey, in vivo
Macaca fascicularis [35] = experiment: Clearance in monkey at 10 mg/kg, iv; details: cynomolgus monkey, in vivo
Macaca fascicularis [36] = experiment: Clearance in monkey at 25 mg/kg, iv; details: cynomolgus monkey, in vivo
Macaca fascicularis [37] = experiment: AUC (0-inf) in monkey at 5 mg/kg, iv; details: cynomolgus monkey, plasma
Macaca fascicularis [38] = experiment: AUC (0-inf) in monkey at 10 mg/kg, iv; details: cynomolgus monkey, plasma
Macaca fascicularis [39] = experiment: AUC (0-inf) in monkey at 25 mg/kg, iv; details: cynomolgus monkey, plasma
Macaca fascicularis [40] = organism: Macaca fascicularis; experiment: Protein binding in monkey serum at 20 ug/ml; details: cynomolgus monkey, read-out: PPB (converted)
Macaca fascicularis [41] = organism: Macaca fascicularis; experiment: Protein binding in monkey serum at 100 ug/ml; details: cynomolgus monkey, read-out: PPB (converted)
Macaca fascicularis [42] = experiment: Volume of distribution at steady state in monkey at 5 mg/kg, iv; details: cynomolgus monkey, in vivo, read-out: Vss
Macaca fascicularis [43] = experiment: Volume of distribution at steady state in monkey at 25 mg/kg, iv; details: cynomolgus monkey, in vivo, read-out: Vss
Macaca fascicularis [44] = experiment: Volume of distribution at steady state in monkey at 10 mg/kg, iv; details: cynomolgus monkey, in vivo, read-out: Vss

Activity (Rattus norvegicus [1]): 29.6% | Activity (Rattus norvegicus [2]): 3.1% | fraction unbound at 20 ug/ml [3]: 0.95 | fraction unbound at 100 ug/ml [4]: 0.941 | fraction unbound at 20 ug/ml [5]: 0.91 | fraction unbound at 100 ug/ml [6]: 0.946 | half-life [7]: 9.6 min | half-life [8]: 11.4 min | half-life [9]: 12 min | half-life [10]: 45 min | half-life [11]: 45 min | half-life [12]: 52.8 min | AUC(0-inf) [13]: 10200 ng·h/mL | AUC(0-inf) [14]: 28400 ng·h/mL | AUC(0-inf) [15]: 55000 ng·h/mL | AUC(0-inf) [16]: 18800 ng·h/mL | AUC(0-inf) [17]: 39900 ng·h/mL | AUC(0-inf) [18]: 129000 ng·h/mL | clearance [19]: 16.9 mL/min/kg | clearance [20]: 15.1 mL/min/kg | clearance [21]: 15.2 mL/min/kg | clearance [22]: 4.44 mL/min/kg | clearance [23]: 4.19 mL/min/kg | clearance [24]: 3.26 mL/min/kg | Vd [25]: 0.199 L/kg | Vd [26]: 0.218 L/kg | Vd [27]: 0.22 L/kg | Vd [28]: 0.269 L/kg | Vd [29]: 0.259 L/kg | Vd [30]: 0.228 L/kg | half-life (Macaca fascicularis [31]): 79.2 min | clearance (Macaca fascicularis [32]): 1.76 mL/min/kg | half-life (Macaca fascicularis [33]): 83.4 min | half-life (Macaca fascicularis [34]): 86.4 min | clearance (Macaca fascicularis [35]): 1.62 mL/min/kg | clearance (Macaca fascicularis [36]): 1.73 mL/min/kg | AUC(0-inf) (Macaca fascicularis [37]): 48600 ng·h/mL | AUC(0-inf) (Macaca fascicularis [38]): 104000 ng·h/mL | AUC(0-inf) (Macaca fascicularis [39]): 244000 ng·h/mL | fraction unbound at 20 ug/ml (Macaca fascicularis [40]): 0.844 | fraction unbound at 100 ug/ml (Macaca fascicularis [41]): 0.849 | Vd (Macaca fascicularis [42]): 0.176 L/kg | Vd (Macaca fascicularis [43]): 0.184 L/kg | Vd (Macaca fascicularis [44]): 0.172 L/kg
Compound: C[C@@H](O)[C@H]1C(=O)N2C(C(=O)O)=C(S[C@H]3C[C@@H](C(=O)N4CC[C@H](NC(=O)CNC(=N)N)C4)N(C)C3)[C@H](C)[C@H]12 [TOMOPENEM]
